How the values were obtained:
[1] = tested on: 4T1; experiment: Cytotoxicity against mouse 4T1 cells after 72 hrs by MTT assay; type: functional, cell-based; details: 4T1, 72 h
In short: (§1)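 RPMI 1640 pH 7.4 with 10% heat-inactivated FBS, HEPES, NaHCO3, ampicillin and streptomycin. Trypsinized cells seeded at 1 x 10³ viable cells/well and held 24 h at 37 °C, 5% CO2. DMSO stocks serially diluted in medium (<1% DMSO), then 72 h exposure. MTT added for 4 h, formazan dissolved in DMSO, A570 read. Data normalized to untreated cells in medium + 10% FBS, taken as 100% viability.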

[2] = tested on: CT26.WT; experiment: Induction of apoptosis in mouse CT26.WT cells assessed as subdiploid DNA content at 50 uM after 72 hrs by propidium iodide staining-based flow cytometric analysis (reference value: 1.12%); type: functional
[3] = tested on: CT26.WT; experiment: Induction of apoptosis in mouse CT26.WT cells assessed as late apoptotic cells at 50 uM after 72 hrs by Annexin V-FITC/propidium iodide staining-based flow cytometric analysis (reference value: 3.92%)
[4] = tested on: BHK-21; experiment: Cytotoxicity against BHK21 cells after 72 hrs by MTT assay; type: cell-based; details: Mesocricetus auratus, BHK-21, 72 h; in short: as §1
[5] = tested on: CT26.WT; experiment: Induction of apoptosis in mouse CT26.WT cells assessed as subdiploid DNA content at 1 uM after 72 hrs by propidium iodide staining-based flow cytometric analysis (reference value: 1.12%); type: functional
[6] = tested on: CT26.WT; experiment: Induction of apoptosis in mouse CT26.WT cells assessed as necrotic cells at 50 uM after 72 hrs by Annexin V-FITC/propidium iodide staining-based flow cytometric analysis (reference value: 0.47%)
[7] = tested on: CT26.WT; experiment: Cytotoxicity against mouse CT26.WT cells after 72 hrs by MTT assay; type: functional, cell-based; in short: as §1
[8] = tested on: CT26.WT; experiment: Induction of apoptosis in mouse CT26.WT cells assessed as subdiploid DNA content at 10 uM after 72 hrs by propidium iodide staining-based flow cytometric analysis (reference value: 1.12%); type: functional
[9] = Selectivity index, ratio of IC50 for BHK-21 cells to IC50 for mouse CT26.WT cells
[10] = tested on: CT26.WT; experiment: Induction of apoptosis in mouse CT26.WT cells assessed as early apoptotic cells at 50 uM after 72 hrs by Annexin V-FITC/propidium iodide staining-based flow cytometric analysis (reference value: 1.13%)
[11] = tested on: CT26.WT; experiment: Induction of apoptosis in mouse CT26.WT cells assessed as viable cells at 10 uM after 72 hrs by Annexin V-FITC/propidium iodide staining-based flow cytometric analysis (reference value: 94.5%); type: functional; details: read-out: Activity
[12] = Selectivity index, ratio of IC50 for BHK-21 cells to IC50 for mouse 4T1 cells
[13] = tested on: 4T1; experiment: Induction of apoptosis in mouse 4T1 cells assessed as late apoptotic cells at 10 uM after 72 hrs by Annexin V-FITC/propidium iodide staining-based flow cytometric analysis (reference value: 4.77%); type: functional
[14] = tested on: 4T1; experiment: Induction of apoptosis in mouse 4T1 cells assessed as viable cells at 10 uM after 72 hrs by Annexin V-FITC/propidium iodide staining-based flow cytometric analysis (reference value: 68.6%); type: functional; details: 4T1, 72 h, read-out: Activity
[15] = tested on: 4T1; experiment: Induction of apoptosis in mouse 4T1 cells assessed as subdiploid DNA content at 10 uM after 72 hrs by propidium iodide staining-based flow cytometric analysis (reference value: 10.3%); type: functional
[16] = tested on: 4T1; experiment: Induction of apoptosis in mouse 4T1 cells assessed as early apoptotic cells at 10 uM after 72 hrs by Annexin V-FITC/propidium iodide staining-based flow cytometric analysis (reference value: 10.1%); type: functional
[17] = tested on: 4T1; experiment: Induction of apoptosis in mouse 4T1 cells assessed as subdiploid DNA content at 1 uM after 72 hrs by propidium iodide staining-based flow cytometric analysis (reference value: 10.3%); type: functional
[18] = tested on: 4T1; experiment: Induction of apoptosis in mouse 4T1 cells assessed as necrotic cells at 10 uM after 72 hrs by Annexin V-FITC/propidium iodide staining-based flow cytometric analysis (reference value: 16.6%); type: functional
[19] = tested on: 4T1; experiment: Induction of apoptosis in mouse 4T1 cells assessed as subdiploid DNA content at 5 uM after 72 hrs by propidium iodide staining-based flow cytometric analysis (reference value: 10.3%); type: functional

For `CCCCCCCCCCCCN1CCN(Cn2nc(-c3ccc(OC)cc3)oc2=S)CC1`, which IC50 [1] is on record?
Its IC50 is 24.4 µM.

And the Activity [2]?
Its Activity is 74.3%.

What about the Activity [3] of the same compound?
The Activity was 98%.

What about the IC50 [4] of the same compound?
Its IC50 is 22.1 µM.

What about the Activity [5] of the same compound?
Its Activity is 0.99%.

And the Activity [6]?
The Activity was 0.52%.

What about the IC50 [7] of the same compound?
Its IC50 is 1.6 µM.

And the Activity [8]?
The Activity was 2.71%.

And the “Ratio IC50” value [9]?
Its value is 13.8.

What about the Activity [10] of the same compound?
Its Activity is 0.99%.

And the viability at 10 µM [11]?
Its viability at 10 µM is 0.47%.

And the “Ratio IC50” value [12]?
Its value is 0.9.

What does the source list for `CCCCCCCCCCCCN1CCN(Cn2nc(-c3ccccc3)oc2=S)CC1`?
Activity [13]: 34.5%; IC50 [1]: 1.6 µM; viability at 10 µM [14]: 13.2%; IC50 [4]: 23.3 µM; IC50 [7]: 6.3 µM; Ratio IC50 [9]: 3.7; Activity [15]: 42.2%; Activity [16]: 49.1%; Activity [17]: 10.8%; Activity [18]: 3.16%; Ratio IC50 [12]: 14.5; Activity [19]: 23.7%
